Drawing on ChEMBL document CHEMBL1141288, “Antimalarial and antituberculous poly-O-acylated jatrophane diterpenoids from Pedilanthus tithymaloides” (J Nat Prod, 2007), this text covers IC50, MIC and Activity for nine compounds.

In assay [1] the test system is Plasmodium falciparum. The assay is described as follows: Antimalarial activity against Plasmodium falciparum K1 by microculture radioisotope assay. It is filed as functional, organism-based. A digest of the protocol: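 The P. falciparum K1 strain is multidrug-resistant and was kept in continuous culture. In vitro activity was measured by the microculture radioisotope technique.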

The subject of assay [2] is Mycobacterium tuberculosis. The assay is described as follows: Antitubercular activity against Mycobacterium tuberculosis H37Ra by alamar blue microplate assay. It is filed as functional. (Resazurin is reduced to fluorescent resorufin, in cell work by metabolically active cells.)
For assay [3], the system named is Candida albicans. The assay is described as follows: Antifungal activity against Candida albicans ATCC 90028 at 50 ug/mL by tetrazolium/formazan assay. It is filed as functional, organism-based. The essentials:
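Candida albicans ATCC 90028 tested with a tetrazolium/formazan assay. Compounds were run at 50 µg/mL. Amphotericin B served as the positive control and DMSO as the negative control.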

Assay [4] deals with Plasmodium falciparum. The assay is described as follows: Antimalarial activity against Plasmodium falciparum K1 at 10 ug/mL by microculture radioisotope assay. In kind it is functional, organism-based.
Assay [5] has as its system Candida albicans. The assay is described as follows: Antifungal activity against Candida albicans ATCC 90028 by tetrazolium/formazan assay. In kind it is functional, organism-based.

Values after ≈ are worked out from the molar mass of the structure shown. Active and inactive are the calls of the source. The calls are words filed in the database; no cut-off is given here.

What is called IC50 is the concentration needed to halve the response being measured. The low end stands for greater potency in that assay, the high end for weaker potency in that assay. Broadly, the MIC is the lowest concentration that inhibits growth of the organism. Read a high MIC as a less susceptible organism. `CC(=O)O[C@@H]1/C(C)=C/CC(C)(C)[C@@H](OC(C)=O)[C@@H](OC(C)=O)C(=O)/C(C)=C\[C@H]2[C@@H](OC(=O)c3ccccc3)[C@@H](C)[C@H](OC(C)=O)[C@]12OC(C)=O`: the IC50 with Plasmodium falciparum [1] was 4 µM. The compound further displayed a minimum inhibitory concentration (MIC) in assay [2] of 50 µg/mL (≈ 71.6 µM).
Turning to `CC(=O)O/C1=C(\C)[C@@H](O)[C@H]2[C@@H](OC(=O)c3ccccc3)[C@@H](C)[C@H](O)[C@]2(OC(C)=O)[C@H](OC(C)=O)/C(C)=C/CC(C)(C)[C@@H](OC(C)=O)[C@H]1OC(C)=O`, in the assay on Plasmodium falciparum [1], the IC50 is 6 µM. Further, inhibition of growth in assay [2] (MIC) required 100 µg/mL (≈ 140 µM).
In assay [2], `NNC(=O)c1ccncc1` [ISONIAZID] came in with an MIC of 0.1 µg/mL (≈ 0.729 µM).
On to `NC[C@H]1O[C@H](O[C@H]2[C@H](O)[C@@H](O[C@H]3O[C@H](CO)[C@@H](O)[C@H](N)[C@H]3O)[C@H](N)C[C@@H]2N)[C@H](O)[C@@H](O)[C@@H]1O` [KANAMYCIN], for which inhibition of growth in assay [2] (MIC) required 2.5 µg/mL (≈ 5.16 µM).
For `CC(=O)O/C1=C(\C)[C@@H](O)[C@H]2[C@@H](OC(=O)c3ccccc3)[C@@H](C)[C@H](OC(C)=O)[C@]2(OC(C)=O)[C@H](OC(C)=O)/C(C)=C/CC(C)(C)[C@@H](OC(C)=O)[C@H]1OC(C)=O`, in the assay with Plasmodium falciparum [1], half-maximal inhibition (IC50) required 5.8 µM. Besides, the outcome with Candida albicans [3] was inactive. In assay [2], the MIC is 50 µg/mL (≈ 65.9 µM).
With `CC(=O)O[C@H]1C[C@@H](OC(=O)c2ccccc2)/C(C)=C\[C@H]2[C@@H](OC(=O)c3ccccc3)[C@@H](C)[C@H](O)[C@]2(OC(C)=O)[C@H](O)[C@@](C)(O)/C=C/C1(C)C`, the midpoint of inhibition with Plasmodium falciparum [1], the IC50, lay at 5.9 µM. The outcome in the assay on Candida albicans [3] was inactive. Also, in assay [2], the lowest concentration to inhibit growth (MIC) was 12.5 µg/mL (≈ 18.4 µM).
On to `CC(=O)O[C@H]1C[C@@H](O)/C(C)=C\[C@H]2[C@@H](OC(=O)c3ccccc3)[C@@H](C)[C@H](O)[C@]2(OC(C)=O)[C@H](O)[C@@](C)(O)/C=C/C1(C)C`, for which the result in the assay with Candida albicans [3] and in the assay with Plasmodium falciparum [4] was inactive. The compound also gave an MIC in assay [2] of 100 µg/mL (≈ 174 µM).
In the case of `C[C@H]1[C@@H](O)O[C@@H]2O[C@@]3(C)CC[C@H]4[C@H](C)CC[C@@H]1[C@@]24OO3` [ARTENIMOL], it took 0.0036 µM to reach half-maximal inhibition with Plasmodium falciparum [1] (IC50).
In the assay on Candida albicans [5], `C[C@@H]1[C@H](O)[C@@H](C)/C=C/C=C/C=C/C=C/C=C/C=C/C=C/[C@H](O[C@@H]2O[C@H](C)[C@@H](O)[C@H](N)[C@@H]2O)C[C@@H]2O[C@](O)(C[C@@H](O)C[C@@H](O)[C@H](O)CC[C@@H](O)C[C@@H](O)CC(=O)O[C@H]1C)C[C@H](O)[C@H]2C(=O)O` (stereo in doubt) [AMPHOTERICIN B] showed an IC50 of 0.068 µg/mL (≈ 0.0736 µM).
